Test results from ChEMBL document CHEMBL1129987, “Structure-based design of nonpeptidic HIV protease inhibitors: the sulfonamide-substituted cyclooctylpyramones” (J Med Chem, 1997).

Assays:
[1] = biological target: Human immunodeficiency virus type 1 protease (Human immunodeficiency virus 1, UniProt Q72874); experiment: Binding affinity against HIV-1 protease
[2] = Median cell culture toxic dose was evaluated against H9 cell line; type: ADME, cell-based; settings: human, H9 cells; read-out: CCTD50
[3] = tested on: Human immunodeficiency virus 1; experiment: Antiviral activity in HIV-1 infected H9 cells; type: functional; settings: Human immunodeficiency virus 1, H9; read-out: ED50 (the source's name)
Outline: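 H9 cells infected with HIV-1 IIIB at MOI about 0.005, spun down (200g, 10 min), resuspended at 8 × 10^5 cells/mL in RPMI Complete and mixed with compound; final DMSO 0.1%, triplicate per concentration. After 5 days at 37 °C in 5% CO2, supernatant p24 antigen was measured by ELISA. ED50 is the drug amount that reduces p24 by 50% versus DMSO drug-free controls.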

SMILES	Ki [1] [nM]	EC50 [3] [nM]	CC50 [2] [nM]
COc1ccc(S(=O)(=O)Nc2cccc(C(c3c(O)c4c(oc3=O)CCCCCC4)C3CC3)c2)cc1 (stereo not given)	3.9	4500	> 30000
CCCCCCCCS(=O)(=O)Nc1cccc(C(c2c(O)c3c(oc2=O)CCCCCC3)C2CC2)c1 (stereo not given)	6		
NC(=O)c1ccc(S(=O)(=O)Nc2cccc(C(c3c(O)c4c(oc3=O)CCCCCC4)C3CC3)c2)cc1 (stereo not given)	1.9	5800	> 30000
CCC(c1cccc(NS(=O)(=O)c2ccc(C#N)cc2)c1)c1c(O)c2c(oc1=O)CCCCCC2 (stereo not given)	3.1	3300	> 30000
CC(C)CC(c1cccc(NS(=O)(=O)c2cccc3cccnc23)c1)c1c(O)c2c(oc1=O)CCCCCC2 (stereo not given)	3.3	> 10000	> 30000
Cc1cccc(S(=O)(=O)Nc2cccc(C(c3c(O)c4c(oc3=O)CCCCCC4)C3CC3)c2)c1 (stereo not given)	5.3	4000	> 30000
Cc1ccccc1S(=O)(=O)Nc1cccc(C(c2c(O)c3c(oc2=O)CCCCCC3)C2CC2)c1 (stereo not given)	9.3		> 30000
CCC(c1ccccc1)c1c(O)c2ccccc2oc1=O (stereo not given) [PHENPROCOUMON]	0.8		
CC(C)C(c1cccc(NS(=O)(=O)c2cccc3cccnc23)c1)c1c(O)c2c(oc1=O)CCCCCC2 (stereo not given)	4.2	> 10000	> 30000
Cn1cnc(S(=O)(=O)Nc2cccc([C@H](c3c(O)c4c(oc3=O)CCCCCC4)C3CC3)c2)c1	0.08		> 30000
CC(C)CC(c1cccc(NS(=O)(=O)c2cccnc2)c1)c1c(O)c2c(oc1=O)CCCCCC2 (stereo not given)	9.3	> 10000	> 30000
COc1ccc(S(=O)(=O)Nc2cccc(C(c3c(O)c4c(oc3=O)CCCCCC4)C3CC3)c2)cc1OC (stereo not given)	6.8	4100	> 30000
CCCCOc1ccc(S(=O)(=O)Nc2cccc(C(c3c(O)c4c(oc3=O)CCCCCC4)C3CC3)c2)cc1 (stereo not given)	18		> 30000
CCc1ccc(S(=O)(=O)Nc2cccc(C(c3c(O)c4c(oc3=O)CCCCCC4)C3CC3)c2)cc1 (stereo not given)	5		> 30000
COC(=O)c1cccc(S(=O)(=O)Nc2cccc(C(c3c(O)c4c(oc3=O)CCCCCC4)C3CC3)c2)c1 (stereo not given)	1.4	2600	> 30000
Cn1cnc(S(=O)(=O)Nc2cccc(C(c3c(O)c4c(oc3=O)CCCCCC4)C3CC3)c2)c1 (stereo not given)	1.6	2700	> 100000

SMILES	Ki [1] [nM]	EC50 [3] [nM]	CC50 [2] [nM]
CC(C)CC(c1cccc(NS(=O)(=O)c2ccc(F)cc2)c1)c1c(O)c2c(oc1=O)CCCCCC2 (stereo not given)	2.8	> 10000	> 30000
CCCC(c1cccc(NS(=O)(=O)c2cccnc2)c1)c1c(O)c2c(oc1=O)CCCCCC2 (stereo not given)	2.2	> 10000	> 30000
CC(C)CC(c1cccc(NS(=O)(=O)c2cn(C)cn2)c1)c1c(O)c2c(oc1=O)CCCCCC2 (stereo not given)	0.086	1300	> 30000
CC(C)C(c1cccc(NS(=O)(=O)c2cn(C)cn2)c1)c1c(O)c2c(oc1=O)CCCCCC2 (stereo not given)	0.5	2500	> 30000
CCCCS(=O)(=O)Nc1cccc(C(c2c(O)c3c(oc2=O)CCCCCC3)C2CC2)c1 (stereo not given)	4.6		
CC(C)C(c1cccc(NS(=O)(=O)c2cccnc2)c1)c1c(O)c2c(oc1=O)CCCCCC2 (stereo not given)		> 10000	> 30000
CC(C)S(=O)(=O)Nc1cccc(C(c2c(O)c3c(oc2=O)CCCCCC3)C2CC2)c1 (stereo not given)	33		
Nc1ccc(S(=O)(=O)Nc2cccc(C(c3c(O)c4c(oc3=O)CCCCCC4)C3CC3)c2)cc1 (stereo not given)	6.9		> 30000
CC(C)c1ccc(S(=O)(=O)Nc2cccc(C(c3c(O)c4c(oc3=O)CCCCCC4)C3CC3)c2)cc1 (stereo not given)	13		> 30000
CS(=O)(=O)Nc1cccc(C(c2c(O)c3c(oc2=O)CCCCCC3)C2CC2)c1 (stereo not given)	11		
CCCS(=O)(=O)Nc1cccc(C(c2c(O)c3c(oc2=O)CCCCCC3)C2CC2)c1 (stereo not given)	4		
CC(C)(C)OC(=O)NCCC(=O)Nc1cccc(C(c2c(O)c3c(oc2=O)CCCCCC3)C2CC2)c1 (stereo not given)		33000	
O=c1c2c(oc(O)c1C(c1ccccc1)C1CC1)CCCCCC2 (stereo not given)	15		
CCCc1ccc(S(=O)(=O)Nc2cccc(C(c3c(O)c4c(oc3=O)CCCCCC4)C3CC3)c2)cc1 (stereo not given)	11		> 30000
CCS(=O)(=O)Nc1cccc(C(c2c(O)c3c(oc2=O)CCCCC3)C2CC2)c1 (stereo not given)	63		

More lines, main results first:

Ki [1] [nM]	EC50 [3] [nM]	SMILES	CC50 [2] [nM]
11	5900	O=c1c2c(oc(O)c1C(c1cccc(NS(=O)(=O)c3ccccc3F)c1)C1CC1)CCCCCC2 (stereo not given)	> 30000
6.2		O=c1c2c(oc(O)c1C(c1cccc(NS(=O)(=O)c3ccc(Cl)cc3Cl)c1)C1CC1)CCCCCC2 (stereo not given)	> 30000
4	3400	O=c1c2c(oc(O)c1C(c1cccc(NS(=O)(=O)c3ccc(OC(F)(F)F)cc3)c1)C1CC1)CCCCCC2 (stereo not given)	> 30000
7.6	> 3000	O=c1c2c(oc(O)c1C(c1cccc(NS(=O)(=O)c3cccc(Cl)c3Cl)c1)C1CC1)CCCCCC2 (stereo not given)	> 30000
8.8	4100	O=c1c2c(oc(O)c1C(c1cccc(NS(=O)(=O)c3ccc(Cl)c(Cl)c3Cl)c1)C1CC1)CCCCCC2 (stereo not given)	> 30000
	2600	O=c1c2c(oc(O)c1[C@H](c1cccc(NS(=O)(=O)c3ccccc3)c1)C1CC1)CCCCCC2	> 30000
0.8	1700	O=c1c2c(oc(O)c1C(c1cccc(NS(=O)(=O)c3ncccn3)c1)C1CC1)CCCCCC2 (stereo not given)	> 30000
1.6	> 3000	O=c1c2c(oc(O)c1C(c1cccc(NS(=O)(=O)c3cscn3)c1)C1CC1)CCCCCC2 (stereo not given)	> 30000
3		O=c1c2c(oc(O)c1C(c1cccc(NS(=O)(=O)/C=C/c3ccccc3)c1)C1CC1)CCCCCC2 (stereo not given)	
3.1	5300	O=c1c2c(oc(O)c1C(c1cccc(NS(=O)(=O)c3ccc(I)cc3)c1)C1CC1)CCCCCC2 (stereo not given)	> 30000
	5500	O=c1c2c(oc(O)c1C(c1cccc(NS(=O)(=O)c3ccccc3)c1)C1CC1)CCCCCC2 (stereo not given)	> 30000
9.3		O=c1c2c(oc(O)c1C(c1cccc(NS(=O)(=O)c3ccccc3Cl)c1)C1CC1)CCCCCC2 (stereo not given)	> 30000
3.6		O=c1c2c(oc(O)c1C(c1cccc(NS(=O)(=O)C3CCCCC3)c1)C1CC1)CCCCCC2 (stereo not given)	
4.1	3400	O=c1c2c(oc(O)c1C(c1cccc(NS(=O)(=O)c3ccc4ccccc4c3)c1)C1CC1)CCCCCC2 (stereo not given)	> 30000
18		C=CS(=O)(=O)Nc1cccc(C(c2c(O)oc3c(c2=O)CCCCCC3)C2CC2)c1 (stereo not given)	
> 200		C=CS(=O)(=O)Nc1cccc(C(c2c(O)oc3c(c2=O)CCCCC3)C2CC2)c1 (stereo not given)	
	> 10000	O=c1c2c(oc(O)c1[C@@H](c1cccc(NS(=O)(=O)c3ccccc3)c1)C1CC1)CCCCCC2	> 30000
> 200		O=c1c2c(oc(O)c1C(c1cccc(NS(=O)(=O)c3c(Cl)cccc3Cl)c1)C1CC1)CCCCCC2 (stereo not given)	> 30000
74		O=c1c2c(oc(O)c1C(c1cccc(NS(=O)(=O)c3cc(Cl)ccc3Cl)c1)C1CC1)CCCCCC2 (stereo not given)	> 30000
> 200		Cc1cccc(C)c1S(=O)(=O)Nc1cccc(C(c2c(O)c3c(oc2=O)CCCCCC3)C2CC2)c1 (stereo not given)	> 30000
47		O=c1c2c(oc(O)c1C(c1cccc(NS(=O)(=O)c3ccc(C(F)(F)F)c(C(F)(F)F)c3)c1)C1CC1)CCCCCC2 (stereo not given)	> 30000
21		O=c1c2c(oc(O)c1C(c1cccc(NS(=O)(=O)c3ccccc3C(F)(F)F)c1)C1CC1)CCCCCC2 (stereo not given)	> 30000
120		CS(=O)(=O)Nc1cccc(C(c2c(O)c3c(oc2=O)CCCCC3)C2CC2)c1 (stereo not given)	
36		O=c1c2c(oc(O)c1C(c1cccc(S(=O)(=O)Nc3ccccc3)c1)C1CC1)CCCCCC2 (stereo not given)	
13		O=c1c2c(oc(O)c1C(c1cccc(NS(=O)(=O)Cc3ccccc3)c1)C1CC1)CCCCCC2 (stereo not given)	
10		CCS(=O)(=O)Nc1cccc(C(c2c(O)c3c(oc2=O)CCCCCC3)C2CC2)c1 (stereo not given)	
3.9		O=c1c2c(oc(O)c1C(c1cccc(NS(=O)(=O)CCc3ccccc3)c1)C1CC1)CCCCCC2 (stereo not given)	
